{"data": "Measurements from different studies", "CDK8": "Cyclin-dependent kinase 8 (CDK8, Homo sapiens, UniProt P49336)", "CDK8 with cyclin C": "Cyclin-dependent kinase 8, with cyclin C (CDK8, Homo sapiens, UniProt P49336)", "Oprd1": "Delta-type opioid receptor (Oprd1, Rattus norvegicus, UniProt P33533)", "note": "Compare with care: the assays were run in different laboratories."}
{"Compound": "CN(C)C(=O)COC(=O)Cc1ccc(OC(=O)c2ccc(NC(=N)N)cc2)cc1", "target": "Ubiquitin carboxyl-terminal hydrolase 14 (USP14, Homo sapiens, UniProt P54578)", "test": "enzyme activity, inhibitor", "setting": "10 µM", "endpoint": "inhibition", "value": "0%"}
{"Compound": "COc1ncccc1-c1cnn2ccc(N3CCN(C(=O)OC(C)C)CC3)nc12", "target": "CDK8", "test": "binding, competition with immobilised ligand", "setting": "1 µM", "endpoint": "remaining binding", "value": "55%"}
{"Compound": "Nc1ncc(-c2nc(N3CCOCC3)nc(N3CCOCC3)n2)c(C(F)F)n1", "target": "Mitogen-activated protein kinase kinase kinase kinase 1 (MAP4K1, Homo sapiens, UniProt Q92918)", "test": "binding, competition with immobilised ligand", "setting": "10 µM", "endpoint": "remaining binding", "value": "88%"}
{"Compound": "C#Cc1n[nH]c2c(-c3cn(C(C)c4ccccn4)c(=O)[nH]c3=O)cc(F)cc12 (stereo not drawn)", "target": "CDK8 with cyclin C", "test": "enzyme activity, inhibitor", "setting": "1 µM", "endpoint": "inhibition", "value": "6.2%"}
{"Compound": "COc1cc(Cl)c(C(=O)N[C@@H](CN[C@H]2CC[C@@H](N)CC2)Cc2ccc(C#N)cc2)cc1-c1ccc(CN[C@H](C)c2ccc(C)cc2)o1", "target": "MAP kinase-activated protein kinase 3 (MAPKAPK3, Homo sapiens, UniProt Q16644)", "test": "enzyme activity, inhibitor", "setting": "1 µM", "endpoint": "remaining activity", "value": "107%"}
{"Compound": "C#Cc1n[nH]c2c(-c3cn([C@@H](C)c4ccccc4)c(=O)[nH]c3=O)cc(F)cc12", "target": "CDK8 with cyclin C", "test": "enzyme activity, inhibitor", "setting": "0.1 µM", "endpoint": "inhibition", "value": "-1.5%"}
{"Compound": "C[C@@H](O)[C@@H]1CN([C@H](Cc2ccc3ccccc3c2)CN2CCC[C@H]2CN2CCNC[C@@H]2Cc2ccc3ccccc3c2)CCN1CCc1ccc(Cl)c(Cl)c1", "target": "Oprd1", "test": "ligand displacement, radioligand", "setting": "0.5 µM, 2 h, pH 7.5, cell membranes", "endpoint": "remaining binding", "value": "105%"}
{"Compound": "CCN(CC)CCCC[C@H](NC(=O)[C@H](CC(C)C)NC(=O)[C@H](C)NC(=O)[C@H](Cc1ccccc1)NC(=O)c1ccc(C(C)(C)C)cc1)C(=O)N[C@@H](CO)C(=O)OC", "target": "5-hydroxytryptamine receptor 7 (HTR7, Homo sapiens, UniProt P34969)", "test": "ligand displacement, radioligand", "setting": "10 µM", "endpoint": "remaining binding", "value": "92.2%"}
{"Compound": "CC[C@@H](C)[C@@H]1CN([C@H](Cc2ccc3ccccc3c2)CN2CCC[C@H]2CN2CCNC[C@@H]2CO)CCN1CCc1ccc(Cl)c(Cl)c1", "target": "Oprd1", "test": "ligand displacement, radioligand", "setting": "0.5 µM, 2 h, pH 7.5, cell membranes", "endpoint": "remaining binding", "value": "87.7%"}
{"Compound": "N#Cc1ccc(NCCNCC(=O)N2N=CCC2C#N)nc1 (stereo not drawn)", "target": "Dipeptidyl peptidase 9 (DPP9, Homo sapiens, UniProt Q86TI2)", "test": "enzyme activity, inhibitor", "setting": "10 µM", "endpoint": "inhibition", "value": "87%"}
{"Compound": "OC[C@H]1CNCCN1C[C@@H]1CCCN1C[C@H](CC1CCCCC1)N1CCN(CCc2ccc(Cl)c(Cl)c2)[C@H](Cc2ccc(O)cc2)C1", "target": "Oprd1", "test": "ligand displacement, radioligand", "setting": "0.5 µM, 2 h, pH 7.5, cell membranes", "endpoint": "remaining binding", "value": "88%"}
{"Compound": "Cc1nn(C)cc1-c1nc2c(N3CCN(Cc4ccc(Cl)cc4)CC3)c(Cl)cnc2[nH]1", "target": "CDK8", "test": "binding, competition with immobilised ligand", "setting": "1 µM", "endpoint": "remaining binding", "value": "75%"}
